Among the data in ChEMBL document CHEMBL1121810, “Antihypertensive activity of 6-arylpyrido[2,3-d]pyrimidin-7-amine derivatives” (1981) are Activity rating and Decrease values, retold here.

Molecules are shown by their SMILES.

What all share (type): functional
What all share (conditions): route oral

In experiment [1] the test system is Rattus norvegicus. Description: Blood pressure rating in spontaneously hypertensive rats, 10 hr after peroral administration of 50 mg/kg of compound. Summed up: (§1)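 Conscious male SHR (Kyoto-Wistar origin, 22-24 weeks, 250-350 g) with indwelling catheters, given about 160 units heparin/day in saline. Only rats with mean blood pressure >150 mmHg and pulse pressure >25 mmHg were used, in groups of 3-4. Dosing was oral gavage at 2 mL/kg in 4% gum acacia suspension, as free base. Pressure was sampled 3 min of every 30 min, and 30-min means were compared with pretreatment values.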

In experiment [2] the test system is Rattus norvegicus. Description: Blood pressure rating in spontaneously hypertensive rats, 24 hr after peroral administration of 50 mg/kg of compound. Summed up: as §1
The subject of experiment [3] is Rattus norvegicus. Description: Blood pressure rating in spontaneously hypertensive rats, 2 hr after peroral administration of 50 mg/kg of compound. Summed up:
as §1

Experiment [4] relates to Rattus norvegicus. Briefly: Effect on heart rate of spontaneously hypertensive rats, 10 hr after peroral administration at 50 mg/kg. The method, boiled down:
(§2)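 Heart rate was derived from the pulsatile arterial pressure signal in conscious catheterized male SHR (22-24 weeks, 250-350 g), with continuous monitoring sampled 3 min per 30 min. Drug was given by gavage as a 4% gum acacia suspension at 2 mL/kg, dose as free base, to groups of 3-4 rats with mean pressure >150 mmHg. Individual 30-min means were compared with pretreatment values.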

Experiment [5] concerns Rattus norvegicus. Briefly: Effect on heart rate of spontaneously hypertensive rats, 24 hr after peroral administration at 50 mg/kg. Summed up:
as §2

For experiment [6], the system named is Rattus norvegicus. Description: Effect on heart rate of spontaneously hypertensive rats, 2 hr after peroral administration at 50 mg/kg. The method, boiled down:
as §2

Experiment [7] relates to Rattus norvegicus. Description: Maximum percent decrease in heart rate of spontaneously hypertensive rats, 2 hours after peroral administration of 50 mg/kg of compound. Summed up:
as §2

For experiment [8], the system named is Rattus norvegicus. Description: Maximum percent decrease in heart rate of spontaneously hypertensive rats, 8 hours after peroral administration of 50 mg/kg of compound. The method, boiled down:
(§3)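 Conscious male SHR (Kyoto-Wistar origin, 22-24 weeks, 250-350 g; mean BP >150 mmHg, pulse pressure >25 mmHg) with indwelling catheters, ~0.8 mL heparinized saline/day. Dosed by gavage as a 4% gum acacia suspension, 2 mL/kg, free-base doses, 3-4 rats per group. Heart rate was derived from the pulsatile pressure signal, sampled 3 min every 30 min, and 30-min means were compared with pretreatment values.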

In experiment [9] the test system is Rattus norvegicus. Description: Effect on heart rate of spontaneously hypertensive rats, 18 hr after peroral administration of 50 mg/kg of compound. Summed up:
as §2

In experiment [10] the test system is Rattus norvegicus. Briefly: Maximum percent decrease in heart rate of spontaneously hypertensive rats, 5 hours after peroral administration of 50 mg/kg of compound. The method, boiled down: as §3
In experiment [11] the test system is Rattus norvegicus. Description: Max effect on heart rate of spontaneously hypertensive rats, 3-5 hr after peroral administration of 10 mg/kg of compound. Summed up:
as §2

Experiment [12] concerns Rattus norvegicus. Description: Maximum percent decrease in heart rate of spontaneously hypertensive rats, 10 hours after peroral administration of 50 mg/kg of compound. The method, boiled down:
as §2

Experiment [13] has as its system Rattus norvegicus. Description: Effect on heart rate of spontaneously hypertensive rats, 10 hr after peroral administration of 10 mg/kg of compound. The method, boiled down:
as §2

The test system of experiment [14] is Rattus norvegicus. Briefly: Effect on heart rate of spontaneously hypertensive rats, 2 hr after peroral administration of 10 mg/kg of compound. The method, boiled down: as §2
The test system of experiment [15] is Rattus norvegicus. Briefly: Effect on heart rate of spontaneously hypertensive rats, 24 hr after peroral administration of 10 mg/kg of compound. Summed up: as §2
Experiment [16] concerns Rattus norvegicus. Description: Maximum percent decrease in heart rate of spontaneously hypertensive rats, 6 hours after peroral administration of 50 mg/kg of compound. The method, boiled down:
as §3

For experiment [17], the system named is Rattus norvegicus. Briefly: Effect on heart rate of spontaneously hypertensive rats, 24 hr after peroral administration of 3 mg/kg of compound. The method, boiled down: as §2
In experiment [18] the test system is Rattus norvegicus. Description: Effect on heart rate of spontaneously hypertensive rats, 2 hr after peroral administration of 3 mg/kg of compound. Summed up:
as §2

In the case of `Cc1ccccc1-c1cc2cnc(C3CC3)nc2nc1N`, the Activity rating in the experiment with Rattus norvegicus [1], in the experiment on Rattus norvegicus [2] and in the experiment on Rattus norvegicus [3] was 0 each time.

Regarding `Cc1cc(C)c(-c2cc3cnc(C)nc3nc2N)c(C)c1`, the values for the Activity rating with Rattus norvegicus [4], with Rattus norvegicus [5] and in the experiment with Rattus norvegicus [6] were 0, 0 and 1, respectively. The same compound had a Decrease with Rattus norvegicus [7] of 18%.

As for `Cc1ncc2cc(-c3ccc(Cl)cc3Cl)c(N)nc2n1`, the results for the Activity rating in the experiment with Rattus norvegicus [4], in the experiment with Rattus norvegicus [5] and in the experiment on Rattus norvegicus [6] were 1, 1 and 0, respectively. This compound also showed a Decrease with Rattus norvegicus [8] of 13%.

As for `Cc1ncc2cc(-c3cccnc3)c(N)nc2n1`, the Activity rating in the experiment on Rattus norvegicus [4], with Rattus norvegicus [5] and with Rattus norvegicus [6] was 0 in each case.

For the compound `Cc1ncc2cc(-c3ccco3)c(N)nc2n1`, the Activity rating with Rattus norvegicus [1], in the experiment with Rattus norvegicus [2] and with Rattus norvegicus [3] was 0 in each case.

As to `Nc1nc2ncncc2cc1-c1cccnc1`, the Activity rating in the experiment with Rattus norvegicus [4], in the experiment with Rattus norvegicus [5] and in the experiment on Rattus norvegicus [6] was 0 throughout.

On to `Nc1nc2ncncc2cc1-c1ccccc1I`, for which the values for the Activity rating in the experiment on Rattus norvegicus [4], in the experiment on Rattus norvegicus [5] and with Rattus norvegicus [6] were 0, 1 and 0, respectively. The same compound came in with a Decrease in the experiment with Rattus norvegicus [8] of 11%.

For `CCc1ncc2cc(-c3ccccc3C)c(N)nc2n1`, the Activity rating in the experiment with Rattus norvegicus [4], in the experiment on Rattus norvegicus [5] and with Rattus norvegicus [6] was 0 each time.

`Cc1cccc(-c2cc3cncnc3nc2N)c1C`: the Activity rating in the experiment with Rattus norvegicus [4], in the experiment with Rattus norvegicus [5] and in the experiment with Rattus norvegicus [6] was 0 in each case.

In the case of `Nc1nc2ncncc2cc1-c1ccccc1Br`, the Activity rating with Rattus norvegicus [4] was 1; with Rattus norvegicus [9], 1; with Rattus norvegicus [6], 0; in the experiment with Rattus norvegicus [11] it was 0. This compound also registered a Decrease in the experiment on Rattus norvegicus [10] of 16%.

Turning to `Cc1ncc2cc(-c3cccc(Br)c3C)c(N)nc2n1`, the Activity rating in the experiment on Rattus norvegicus [4], in the experiment with Rattus norvegicus [5] and in the experiment with Rattus norvegicus [6] was 0 each time.

Turning to `Nc1nc2nc(C(F)(F)F)ncc2cc1-c1c(Cl)cccc1Cl`, the Activity rating in the experiment with Rattus norvegicus [4], in the experiment with Rattus norvegicus [5] and in the experiment with Rattus norvegicus [6] was 0 in each case.

As to `Cc1cccc(Cl)c1-c1cc2cncnc2nc1N`, the figures for the Activity rating in the experiment with Rattus norvegicus [4], with Rattus norvegicus [9] and with Rattus norvegicus [6] were 2, 1 and 1, respectively. This compound also came in with a Decrease in the experiment with Rattus norvegicus [12] of 21%.

Consider `Nc1nc2ncncc2cc1-c1ccccc1C(F)(F)F`, for which the Activity rating with Rattus norvegicus [4], in the experiment with Rattus norvegicus [5] and in the experiment with Rattus norvegicus [6] was 0 in each case.

In the case of `CCOc1nc(C)nc2nc(N)c(-c3c(Cl)cccc3Cl)cc12`, the Activity rating in the experiment on Rattus norvegicus [1], in the experiment on Rattus norvegicus [2] and in the experiment with Rattus norvegicus [3] was 0 in each case.

As for `Cc1ncc2cc(-c3ccccc3F)c(N)nc2n1`, the Activity rating in the experiment on Rattus norvegicus [4], with Rattus norvegicus [5] and in the experiment on Rattus norvegicus [6] was 0 in each case.

In the case of `Cc1ncnc2nc(N)c(-c3c(Cl)cccc3Cl)cc12`, the Activity rating worked out at 2 with Rattus norvegicus [4]; 0 with Rattus norvegicus [13]; 0 in the experiment with Rattus norvegicus [14]; 0 in the experiment on Rattus norvegicus [15]; 2 with Rattus norvegicus [6]. For the same compound, the Decrease in the experiment with Rattus norvegicus [16] is 26%.

Regarding `Nc1nc2nc(/C=C/c3ccccc3)ncc2cc1-c1c(Cl)cccc1Cl`, the Activity rating was 1 with Rattus norvegicus [1], 0 with Rattus norvegicus [2] and 0 in the experiment with Rattus norvegicus [3]. Moreover, the Decrease in the experiment with Rattus norvegicus [16] came to 13%.

On to `Cc1ncc2cc(-c3c(C)cccc3Br)c(N)nc2n1`, for which the Activity rating is given as 1 with Rattus norvegicus [4], 0 in the experiment on Rattus norvegicus [5] and 0 in the experiment on Rattus norvegicus [6]. The same compound had a Decrease in the experiment with Rattus norvegicus [10] of 18%.

Regarding `Cc1nc(C)c2cc(-c3c(Cl)cccc3Cl)c(N)nc2n1`, the Activity rating in the experiment with Rattus norvegicus [4] was determined as 3; with Rattus norvegicus [9] it was 2; in the experiment on Rattus norvegicus [6], 2. In the experiment on Rattus norvegicus [16], this compound registered a Decrease of 32%.

Turning to `CCc1ncc2cc(-c3ccccc3Cl)c(N)nc2n1`, the Activity rating in the experiment on Rattus norvegicus [4], in the experiment on Rattus norvegicus [5] and in the experiment on Rattus norvegicus [6] was 0 each time.

Regarding `Clc1cccc(Cl)c1NC1=NCCN1` [CLONIDINE], the Activity rating with Rattus norvegicus [17] is recorded as 2; with Rattus norvegicus [18] it was 0.

For `Cc1ncc2cc(-c3ccc([N+](=O)[O-])cc3)c(N)nc2n1`, the Activity rating in the experiment with Rattus norvegicus [1], with Rattus norvegicus [2] and with Rattus norvegicus [3] was 0 each time.

With `Cc1ncc2cc(-c3ccc(Cl)cc3)c(N)nc2n1`, the Activity rating with Rattus norvegicus [4], in the experiment on Rattus norvegicus [5] and with Rattus norvegicus [6] was 0 in each case.

Turning to `Cc1ncc2cc(-c3cccc(Cl)c3Cl)c(N)nc2n1`, the Activity rating in the experiment on Rattus norvegicus [4], with Rattus norvegicus [5] and in the experiment on Rattus norvegicus [6] was 0 in each case.

For the compound `Cc1ccccc1-c1cc2cncnc2nc1N`, the Activity rating came out at 1 with Rattus norvegicus [4]; 0 in the experiment on Rattus norvegicus [13]; 0 in the experiment on Rattus norvegicus [14]; 0 in the experiment on Rattus norvegicus [5]; 0 in the experiment with Rattus norvegicus [15]; 1 with Rattus norvegicus [6]. Also, the Decrease in the experiment with Rattus norvegicus [7] came to 18%.

Turning to `CCc1ncc2cc(-c3c(Cl)cccc3Cl)c(N)nc2n1`, the Activity rating is listed as 1 in the experiment on Rattus norvegicus [4], 0 in the experiment with Rattus norvegicus [5] and 0 in the experiment with Rattus norvegicus [6]. For the same compound, in the experiment on Rattus norvegicus [16], the Decrease stood at 15%.

`Cc1ncc2cc(-c3ccc(Cl)c(Cl)c3)c(N)nc2n1`: the Activity rating with Rattus norvegicus [4] and in the experiment with Rattus norvegicus [6] was 0 each time.

As for `CCc1ccccc1-c1cc2cnc(C)nc2nc1N`, the Activity rating with Rattus norvegicus [4], with Rattus norvegicus [5] and in the experiment on Rattus norvegicus [6] was 0 in each case.

Regarding `Cc1ncc2cc(-c3ccccc3)c(N)nc2n1`, the Activity rating in the experiment on Rattus norvegicus [4], in the experiment with Rattus norvegicus [5] and in the experiment on Rattus norvegicus [6] was 0 each time.

As for `Cc1ncc2cc(-c3cccc(C)c3C)c(N)nc2n1`, the Activity rating with Rattus norvegicus [4], in the experiment with Rattus norvegicus [5] and in the experiment on Rattus norvegicus [6] was 0 each time.

Take `Cc1nc(N)c2cc(-c3c(Cl)cccc3Cl)c(N)nc2n1`: the Activity rating in the experiment on Rattus norvegicus [4], in the experiment with Rattus norvegicus [5] and with Rattus norvegicus [6] was 0 in each case.

In the case of `Nc1nc2nc(C3CC3)ncc2cc1-c1c(Cl)cccc1Cl`, the Activity rating in the experiment on Rattus norvegicus [1], with Rattus norvegicus [2] and in the experiment on Rattus norvegicus [3] was 0 throughout.

For `CCc1ccccc1-c1cc2cncnc2nc1N`, the results for the Activity rating in the experiment on Rattus norvegicus [4], with Rattus norvegicus [5] and in the experiment with Rattus norvegicus [6] were 0, 0 and 3, respectively. The Decrease in the experiment with Rattus norvegicus [7] worked out at 33%.

Regarding `Cc1ncc2cc(-c3ccccc3I)c(N)nc2n1`, the Activity rating in the experiment with Rattus norvegicus [4], with Rattus norvegicus [5] and in the experiment on Rattus norvegicus [6] was 0 each time.

Take `Cc1nc(C)c2cc(-c3ccccc3C)c(N)nc2n1`: the Activity rating in the experiment on Rattus norvegicus [4], with Rattus norvegicus [5] and in the experiment with Rattus norvegicus [6] was 0 in each case. The compound also displayed a Decrease in the experiment with Rattus norvegicus [8] of 11%.

Consider `Cc1ncc2cc(-c3c(C)cccc3C)c(N)nc2n1`, for which the Activity rating in the experiment with Rattus norvegicus [4], with Rattus norvegicus [5] and in the experiment on Rattus norvegicus [6] was 0 in each case.

For `Nc1nc2ncncc2cc1-c1ccccc1`, the Activity rating in the experiment with Rattus norvegicus [4], in the experiment on Rattus norvegicus [5] and in the experiment with Rattus norvegicus [6] was 0 throughout.

In the case of `Cc1ncc2cc(-c3c(C)cccc3Cl)c(N)nc2n1`, the Activity rating is 2 in the experiment on Rattus norvegicus [4]; 2 in the experiment on Rattus norvegicus [13]; 2 in the experiment on Rattus norvegicus [9]; 2 with Rattus norvegicus [14]; 1 in the experiment with Rattus norvegicus [6]. This compound returned a Decrease in the experiment on Rattus norvegicus [10] of 30%.

For `Cc1ncc2cc(-c3ccccc3C(F)(F)F)c(N)nc2n1`, the Activity rating in the experiment on Rattus norvegicus [4], with Rattus norvegicus [5] and with Rattus norvegicus [6] was 0 in each case.

Consider `Nc1nc2nc(C3CC3)ncc2cc1-c1ccccc1Br`, for which the Activity rating in the experiment on Rattus norvegicus [1], in the experiment with Rattus norvegicus [2] and in the experiment on Rattus norvegicus [3] was 0 throughout.
